Laboratory results from ChEMBL document CHEMBL5247577, “Improved Selective Class I HDAC and Novel Selective HDAC3 Inhibitors: Beyond Hydroxamic Acids and Benzamides” (ACS Med Chem Lett, 2019).

Tests used:
[1] = target: Histone deacetylase; assay: Inhibition of HDAC in human HeLa cells using FLUOR DE LYS-SIRT1 as fluorogenic substrate incubated for 4 hrs by spectrophotometer based analysis; assay type: cell-based
[2] = Genotoxicity in Escherichia coli by Ames test; assay type: toxicity
In short: (§1)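 Bacterial reverse mutation assay in two strains, Salmonella typhimurium and Escherichia coli, scoring reverse mutations.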

[3] = target: T1, Cytochrome P450 1A2 (Homo sapiens, UniProt P05177); assay: Inhibition of CYP1A2 (unknown origin); assay type: ADME
T1 sequence (P05177 whole entry): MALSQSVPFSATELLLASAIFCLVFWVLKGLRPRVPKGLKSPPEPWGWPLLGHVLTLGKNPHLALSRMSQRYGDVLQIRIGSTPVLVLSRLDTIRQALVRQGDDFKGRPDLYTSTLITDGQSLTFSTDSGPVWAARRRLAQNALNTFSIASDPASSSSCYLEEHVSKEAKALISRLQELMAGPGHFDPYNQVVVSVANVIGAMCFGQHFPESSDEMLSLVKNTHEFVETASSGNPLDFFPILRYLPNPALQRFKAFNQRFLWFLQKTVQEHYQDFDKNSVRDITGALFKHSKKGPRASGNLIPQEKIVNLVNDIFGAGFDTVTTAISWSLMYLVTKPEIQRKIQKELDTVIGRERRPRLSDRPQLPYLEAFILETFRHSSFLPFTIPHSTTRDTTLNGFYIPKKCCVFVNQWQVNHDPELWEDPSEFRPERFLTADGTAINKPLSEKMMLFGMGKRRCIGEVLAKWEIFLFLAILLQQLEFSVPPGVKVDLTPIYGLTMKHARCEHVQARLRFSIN

[4] = Half life in NMRI mouse plasma at 20 mg/kg, po or 2 mg/kg, iv by LC/MS/MS analysis; assay type: ADME, organism-based
In short: (§2)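 Compound dosed as the tartrate salt. Oral doses were 20 mg/kg in mouse, 10 mg/kg in rat and 5 mg/kg in minipig.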

[5] = Oral bioavailability in NMRI mouse at 20 mg/kg by LC/MS/MS analysis; assay type: ADME, organism-based; settings: in vivo; in short: as §2
[6] = target: T2, Voltage-gated inwardly rectifying potassium channel KCNH2 (Homo sapiens, UniProt Q12809); assay: Inhibition of hERG potassium channel incubated for 4 hrs by fluorescence polarization assay; assay type: toxicity
T2 sequence (Q12809 whole entry): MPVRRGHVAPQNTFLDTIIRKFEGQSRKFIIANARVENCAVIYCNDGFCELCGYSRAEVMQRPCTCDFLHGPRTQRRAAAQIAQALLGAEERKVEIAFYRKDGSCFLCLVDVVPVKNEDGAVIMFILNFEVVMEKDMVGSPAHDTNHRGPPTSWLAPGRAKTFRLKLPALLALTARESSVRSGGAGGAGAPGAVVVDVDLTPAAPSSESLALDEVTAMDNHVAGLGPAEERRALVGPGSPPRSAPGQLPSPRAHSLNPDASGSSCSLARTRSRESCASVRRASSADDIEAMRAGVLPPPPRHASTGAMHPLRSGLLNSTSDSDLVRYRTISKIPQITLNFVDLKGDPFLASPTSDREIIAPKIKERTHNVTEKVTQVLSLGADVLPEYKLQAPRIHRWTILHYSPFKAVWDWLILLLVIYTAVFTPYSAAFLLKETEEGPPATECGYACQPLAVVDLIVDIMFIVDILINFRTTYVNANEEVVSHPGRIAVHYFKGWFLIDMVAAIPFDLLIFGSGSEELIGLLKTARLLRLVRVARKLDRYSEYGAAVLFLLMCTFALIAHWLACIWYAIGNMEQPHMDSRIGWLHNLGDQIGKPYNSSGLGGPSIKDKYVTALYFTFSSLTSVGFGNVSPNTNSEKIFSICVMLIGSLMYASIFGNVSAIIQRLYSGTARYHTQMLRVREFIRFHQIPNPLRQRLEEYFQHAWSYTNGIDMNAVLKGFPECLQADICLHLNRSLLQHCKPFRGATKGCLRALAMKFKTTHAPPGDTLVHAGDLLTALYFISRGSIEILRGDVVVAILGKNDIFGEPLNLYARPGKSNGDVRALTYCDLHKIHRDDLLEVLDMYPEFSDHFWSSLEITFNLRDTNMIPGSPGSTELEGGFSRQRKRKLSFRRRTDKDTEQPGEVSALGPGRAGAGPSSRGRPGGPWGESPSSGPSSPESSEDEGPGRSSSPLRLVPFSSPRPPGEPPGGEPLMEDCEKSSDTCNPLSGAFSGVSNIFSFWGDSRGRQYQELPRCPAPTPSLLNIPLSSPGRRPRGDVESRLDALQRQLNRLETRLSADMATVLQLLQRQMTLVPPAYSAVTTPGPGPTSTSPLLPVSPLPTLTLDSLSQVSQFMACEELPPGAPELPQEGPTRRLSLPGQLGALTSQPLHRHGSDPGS

[7] = target: Cytochrome P450 3A4 (Homo sapiens, UniProt P08684); assay: Inhibition of CYP3A4 (unknown origin); assay type: ADME
[8] = target: Sodium channel protein type 5 subunit alpha (Homo sapiens, UniProt Q14524); assay: Inhibition of Nav1.5 (unknown origin)
Chain of Sodium channel protein type 5 subunit alpha (Q14524 whole entry): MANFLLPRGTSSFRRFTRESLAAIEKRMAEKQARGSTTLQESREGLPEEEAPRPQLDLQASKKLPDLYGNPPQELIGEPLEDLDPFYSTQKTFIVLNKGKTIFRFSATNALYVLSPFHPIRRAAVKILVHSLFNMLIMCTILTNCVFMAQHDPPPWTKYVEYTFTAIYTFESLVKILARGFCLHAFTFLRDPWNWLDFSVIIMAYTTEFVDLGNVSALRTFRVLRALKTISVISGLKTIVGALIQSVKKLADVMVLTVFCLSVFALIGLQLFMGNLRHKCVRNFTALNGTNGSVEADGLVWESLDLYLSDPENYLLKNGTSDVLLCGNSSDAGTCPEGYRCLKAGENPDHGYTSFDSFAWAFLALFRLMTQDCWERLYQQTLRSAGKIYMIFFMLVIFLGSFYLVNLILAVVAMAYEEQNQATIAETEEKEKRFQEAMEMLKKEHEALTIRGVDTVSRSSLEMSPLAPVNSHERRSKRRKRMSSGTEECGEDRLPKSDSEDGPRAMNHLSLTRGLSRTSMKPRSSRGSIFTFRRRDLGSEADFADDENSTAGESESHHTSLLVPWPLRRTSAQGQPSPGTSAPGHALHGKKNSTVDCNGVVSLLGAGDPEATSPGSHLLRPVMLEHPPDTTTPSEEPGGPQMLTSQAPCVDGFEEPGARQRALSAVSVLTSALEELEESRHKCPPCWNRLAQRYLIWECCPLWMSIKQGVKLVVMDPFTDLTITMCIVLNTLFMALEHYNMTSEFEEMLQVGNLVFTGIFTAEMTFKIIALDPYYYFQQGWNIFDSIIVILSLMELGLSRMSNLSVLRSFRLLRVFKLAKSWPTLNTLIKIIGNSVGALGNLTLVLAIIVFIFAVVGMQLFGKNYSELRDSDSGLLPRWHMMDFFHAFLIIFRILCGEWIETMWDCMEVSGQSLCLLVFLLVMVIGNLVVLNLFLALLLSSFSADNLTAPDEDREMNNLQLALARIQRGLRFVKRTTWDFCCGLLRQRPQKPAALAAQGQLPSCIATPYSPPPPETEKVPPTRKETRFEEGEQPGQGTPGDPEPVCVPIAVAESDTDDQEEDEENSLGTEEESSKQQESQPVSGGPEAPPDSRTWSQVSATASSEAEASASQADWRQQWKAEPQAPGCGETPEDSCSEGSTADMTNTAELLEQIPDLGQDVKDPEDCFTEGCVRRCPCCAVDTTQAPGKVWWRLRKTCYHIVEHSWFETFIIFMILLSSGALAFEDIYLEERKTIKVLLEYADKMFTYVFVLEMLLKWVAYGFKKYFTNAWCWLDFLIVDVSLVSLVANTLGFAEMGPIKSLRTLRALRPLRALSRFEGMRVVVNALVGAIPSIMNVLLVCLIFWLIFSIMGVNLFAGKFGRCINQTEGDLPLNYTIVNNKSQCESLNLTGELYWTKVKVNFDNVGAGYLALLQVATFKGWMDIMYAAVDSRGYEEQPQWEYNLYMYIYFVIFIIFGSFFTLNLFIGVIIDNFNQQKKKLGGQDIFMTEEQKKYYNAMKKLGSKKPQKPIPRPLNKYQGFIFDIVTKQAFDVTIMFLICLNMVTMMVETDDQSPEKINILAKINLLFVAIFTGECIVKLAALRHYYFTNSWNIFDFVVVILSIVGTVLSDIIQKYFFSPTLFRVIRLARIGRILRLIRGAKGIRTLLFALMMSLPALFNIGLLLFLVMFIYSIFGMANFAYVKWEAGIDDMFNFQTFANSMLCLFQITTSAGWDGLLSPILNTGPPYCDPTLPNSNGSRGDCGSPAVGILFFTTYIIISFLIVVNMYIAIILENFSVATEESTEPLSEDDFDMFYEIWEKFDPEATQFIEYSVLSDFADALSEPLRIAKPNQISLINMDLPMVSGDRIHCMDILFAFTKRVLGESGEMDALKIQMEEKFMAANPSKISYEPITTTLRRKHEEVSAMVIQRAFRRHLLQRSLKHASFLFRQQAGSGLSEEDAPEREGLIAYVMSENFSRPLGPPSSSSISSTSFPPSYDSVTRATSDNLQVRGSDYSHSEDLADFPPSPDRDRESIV

[9] = target: Cytochrome P450 2C9 (Homo sapiens, UniProt P11712); assay: Inhibition of CYP2C9 (unknown origin); assay type: ADME
Chain of Cytochrome P450 2C9 (P11712 whole entry): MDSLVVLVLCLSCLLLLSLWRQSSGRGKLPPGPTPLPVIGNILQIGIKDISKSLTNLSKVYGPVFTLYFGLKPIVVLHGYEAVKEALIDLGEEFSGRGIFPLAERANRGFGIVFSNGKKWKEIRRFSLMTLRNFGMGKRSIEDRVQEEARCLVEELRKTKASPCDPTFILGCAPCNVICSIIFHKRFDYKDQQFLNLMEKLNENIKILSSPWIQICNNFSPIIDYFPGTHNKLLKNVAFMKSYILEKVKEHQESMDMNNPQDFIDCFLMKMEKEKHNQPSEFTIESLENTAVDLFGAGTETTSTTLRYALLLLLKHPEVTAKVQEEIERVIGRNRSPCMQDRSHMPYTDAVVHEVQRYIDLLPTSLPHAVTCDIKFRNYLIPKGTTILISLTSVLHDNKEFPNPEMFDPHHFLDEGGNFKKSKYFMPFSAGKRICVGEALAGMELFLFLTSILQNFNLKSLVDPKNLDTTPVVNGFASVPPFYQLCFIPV

[10] = AUC in NMRI mouse plasma at 5 to 20 mg/kg, po by LC/MS/MS analysis; assay type: ADME, organism-based; set-up: route po; settings: in vivo, dose 5-20 mg/kg
In short: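 Compound given orally as its tartrate salt at 20 mg/kg in mouse, 10 mg/kg in rat and 5 mg/kg in minipig.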

[11] = Oral bioavailability in Gottigen pig by LC/MS/MS analysis; assay type: ADME, organism-based, Sus scrofa; settings: in vivo; in short: as §2
[12] = target: Histone deacetylase 2 (Homo sapiens, UniProt Q92769); assay: Inhibition of human HDAC2
Chain of Histone deacetylase 2 (Q92769 whole entry): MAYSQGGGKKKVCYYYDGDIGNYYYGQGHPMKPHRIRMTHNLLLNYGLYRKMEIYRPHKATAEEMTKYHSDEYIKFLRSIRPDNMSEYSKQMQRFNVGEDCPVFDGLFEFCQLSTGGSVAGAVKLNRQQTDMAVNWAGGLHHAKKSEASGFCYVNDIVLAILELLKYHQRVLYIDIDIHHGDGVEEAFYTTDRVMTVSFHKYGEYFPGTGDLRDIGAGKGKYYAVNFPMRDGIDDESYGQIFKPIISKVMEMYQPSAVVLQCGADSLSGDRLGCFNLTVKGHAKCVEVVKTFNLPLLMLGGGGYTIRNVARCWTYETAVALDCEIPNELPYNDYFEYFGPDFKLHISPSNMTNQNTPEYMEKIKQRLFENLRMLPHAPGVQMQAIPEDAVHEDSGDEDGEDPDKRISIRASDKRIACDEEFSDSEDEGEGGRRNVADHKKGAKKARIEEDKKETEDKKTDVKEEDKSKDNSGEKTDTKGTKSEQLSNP

[13] = Volume of distribution at steady state in Wistar rat at 10 mg/kg, po or 2 mg/kg,iv by LC/MS/MS analysis; assay type: ADME, organism-based; settings: in vivo; in short: as §2
[14] = target: T2, Voltage-gated inwardly rectifying potassium channel KCNH2; assay: Inhibition of hERG by patch clamp assay; assay type: toxicity
[15] = Permeability of the compound in porcine brain endothelial cells by BBB assay; assay type: ADME, cell-based, Sus scrofa, Endothelial cell; settings: pig; read-out: permeability
[16] = Clearance in Gottigen pig plasma by LC/MS/MS analysis; assay type: ADME, Sus scrofa; in short: as §2
[17] = Half life in Gottigen pig plasma by LC/MS/MS analysis; assay type: ADME, Sus scrofa; in short: as §2
[18] = target: Cytochrome P450 2D6 (Homo sapiens, UniProt P10635); assay: Inhibition of CYP2D6 (unknown origin); assay type: ADME
Chain of Cytochrome P450 2D6 (P10635 whole entry): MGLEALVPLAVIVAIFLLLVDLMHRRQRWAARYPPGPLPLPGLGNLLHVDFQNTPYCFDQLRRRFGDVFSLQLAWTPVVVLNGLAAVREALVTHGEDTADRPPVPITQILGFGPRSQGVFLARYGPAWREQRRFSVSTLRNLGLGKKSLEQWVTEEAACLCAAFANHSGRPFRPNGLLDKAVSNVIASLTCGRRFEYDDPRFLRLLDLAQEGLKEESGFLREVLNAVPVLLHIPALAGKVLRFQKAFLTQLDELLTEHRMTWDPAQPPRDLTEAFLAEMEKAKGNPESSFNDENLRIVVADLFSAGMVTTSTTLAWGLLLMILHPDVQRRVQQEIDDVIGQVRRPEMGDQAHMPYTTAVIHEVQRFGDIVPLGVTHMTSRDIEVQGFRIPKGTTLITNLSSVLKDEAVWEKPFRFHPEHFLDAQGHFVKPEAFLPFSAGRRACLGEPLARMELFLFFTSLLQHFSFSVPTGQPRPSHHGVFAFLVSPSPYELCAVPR

[19] = Unbound fraction in human plasma; assay type: ADME, cell-free
[20] = Oral bioavailability in Wistar rat at 10 mg/kg by LC/MS/MS analysis; assay type: ADME, organism-based; settings: in vivo; in short: as §2
[21] = Volume of distribution at steady state in Gottigen pig by LC/MS/MS analysis; assay type: ADME, Sus scrofa; settings: in vivo, read-out: Vdss; in short: as §2
[22] = Genotoxicity in Salmonella typhimurium by Ames test; assay type: toxicity; settings: salmonella enterica subsp. enterica serovar typhimurium; in short: as §1
[23] = target: T3, Protein deacetylase HDAC6 (Homo sapiens, UniProt Q9UBN7); assay: Inhibition of human HDAC6
T3 sequence (Q9UBN7 whole entry): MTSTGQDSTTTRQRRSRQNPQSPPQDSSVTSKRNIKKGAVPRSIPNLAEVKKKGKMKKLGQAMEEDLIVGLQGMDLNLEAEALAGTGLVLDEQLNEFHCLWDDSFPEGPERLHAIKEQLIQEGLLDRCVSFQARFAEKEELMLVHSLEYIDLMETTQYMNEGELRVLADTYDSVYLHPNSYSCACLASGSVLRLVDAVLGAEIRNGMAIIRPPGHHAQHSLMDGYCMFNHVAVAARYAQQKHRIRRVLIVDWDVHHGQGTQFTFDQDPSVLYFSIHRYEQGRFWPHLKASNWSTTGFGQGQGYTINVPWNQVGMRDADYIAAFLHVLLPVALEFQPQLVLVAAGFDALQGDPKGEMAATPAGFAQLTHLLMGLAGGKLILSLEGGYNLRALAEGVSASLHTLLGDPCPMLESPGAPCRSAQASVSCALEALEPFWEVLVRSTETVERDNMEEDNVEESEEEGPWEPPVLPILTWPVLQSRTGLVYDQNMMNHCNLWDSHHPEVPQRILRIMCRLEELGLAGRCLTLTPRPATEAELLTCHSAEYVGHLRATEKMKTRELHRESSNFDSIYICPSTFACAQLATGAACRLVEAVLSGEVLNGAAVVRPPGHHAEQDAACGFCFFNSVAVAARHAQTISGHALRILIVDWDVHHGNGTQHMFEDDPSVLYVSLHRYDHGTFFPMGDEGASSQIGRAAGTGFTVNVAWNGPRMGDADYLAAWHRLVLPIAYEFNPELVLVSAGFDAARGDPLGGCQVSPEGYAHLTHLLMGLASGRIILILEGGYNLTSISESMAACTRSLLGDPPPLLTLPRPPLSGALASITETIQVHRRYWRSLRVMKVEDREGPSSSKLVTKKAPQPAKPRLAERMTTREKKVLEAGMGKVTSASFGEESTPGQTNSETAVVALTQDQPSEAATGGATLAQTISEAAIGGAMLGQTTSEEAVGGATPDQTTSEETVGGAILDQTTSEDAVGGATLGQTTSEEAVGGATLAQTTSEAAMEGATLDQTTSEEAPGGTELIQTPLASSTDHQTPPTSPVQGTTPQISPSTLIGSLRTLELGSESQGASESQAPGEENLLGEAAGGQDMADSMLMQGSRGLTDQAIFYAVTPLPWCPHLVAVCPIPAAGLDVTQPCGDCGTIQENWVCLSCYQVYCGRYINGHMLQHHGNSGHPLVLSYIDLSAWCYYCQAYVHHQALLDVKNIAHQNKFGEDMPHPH

With `CCC(=O)CCCCC[C@H](NC(=O)C1CN(C)C1)c1ncc(-c2cc3ccccc3nc2OC)o1` the EC50 [1] was 0.05 µM, the Activity [2] was “Non-Toxic” and the IC50 [3] was > 20 µM. It also gave a half-life [4] of 3.3 h, an F [5] of 62% and an IC50 [6] of 3.6 µM. The IC50 [7] was > 20 µM, the IC50 [8] was > 16 µM and the IC50 [9] was > 20 µM. The AUC [10] was 9.3 µM·h, the bioavailability [11] was 30% and the IC50 [12] was 0.0028 µM. For the same compound, the Vdss [13] was 5.3 L/kg, the IC50 [14] was 10 µM and the Papp [15] was 10.5 ×10⁻⁶ cm/s. The clearance [16] was 20 mL/min/kg, the half-life [17] was 3.7 h and the IC50 [18] was > 20 µM. The fraction unbound [19] was 0.018, the bioavailability [20] was 100% and the Vd [21] was 0.64 L/kg. The Activity [22] was “Non-Toxic” and the IC50 [23] was 0.177 µM.
